The target in assay [1] is Isocitrate lyase (Candida albicans, UniProt Q9P8Q7). The assay is described as follows: Inhibition of Candida albicans isocitrate lyase.
Assay [2] deals with T1, Sortase A (Staphylococcus aureus, UniProt Q9S446).
T1 sequence (Q9S446 whole entry): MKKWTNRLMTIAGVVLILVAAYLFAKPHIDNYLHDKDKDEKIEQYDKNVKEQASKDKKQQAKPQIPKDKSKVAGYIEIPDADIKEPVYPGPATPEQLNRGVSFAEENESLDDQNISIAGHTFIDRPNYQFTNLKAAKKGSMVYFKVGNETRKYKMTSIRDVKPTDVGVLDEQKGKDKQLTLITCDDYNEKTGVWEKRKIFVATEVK
As to the kind of experiment: Inhibition of Staphylococcus aureus Sortase A.

In assay [3] the test system is Staphylococcus aureus. The assay is described as follows: Antimicrobial activity against Staphylococcus aureus ATCC 6538p. In kind it is functional. Summed up: (§1)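 MIC by two-fold serial broth dilution in microtiter format. MIC taken as the lowest concentration giving complete growth inhibition relative to the negative control.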
In assay [4] the test system is Bacillus subtilis. As to the kind of experiment: Antimicrobial activity against Bacillus subtilis ATCC 6633. In kind it is functional. Summed up: as §1
In assay [5] the test system is Salmonella typhimurium. As to the kind of experiment: Antimicrobial activity against Salmonella Typhimurium ATCC 14028. Format: functional, Salmonella enterica subsp. enterica serovar Typhimurium. The following applies: Salmonella enterica. Summed up:
as §1

Assay [6] relates to Proteus vulgaris. As to the kind of experiment: Antimicrobial activity against Proteus vulgaris ATCC 3851. Format: functional. Summed up: as §1
Assay [7] concerns Micrococcus luteus. The assay is described as follows: Antimicrobial activity against Micrococcus luteus IFC 12708. Format: functional. Summed up:
as §1

Assay [8] concerns Escherichia coli. The assay is described as follows: Antimicrobial activity against Escherichia coli ATCC 25922. In kind it is functional. Summed up:
as §1

This is an account of results in ChEMBL document CHEMBL1287712, “Synthetic analogs of indole-containing natural products as inhibitors of sortase A and isocitrate lyase” (Bioorg Med Chem Lett, 2010).

SMILES strings stand for the structures. ≈ marks a conversion by molar mass, not a printed value. Where “and” joins values, the source holds several entries; their conditions need not be identical. Equal values may be shown once.

By IC50 is commonly meant the point on the concentration scale where inhibition reaches its midpoint. A low value points to greater potency in that assay. The term MIC denotes the least concentration at which growth counts as inhibited. Lower therefore signals inhibition by little substance.

Sequence of Isocitrate lyase (Q9P8Q7 whole entry): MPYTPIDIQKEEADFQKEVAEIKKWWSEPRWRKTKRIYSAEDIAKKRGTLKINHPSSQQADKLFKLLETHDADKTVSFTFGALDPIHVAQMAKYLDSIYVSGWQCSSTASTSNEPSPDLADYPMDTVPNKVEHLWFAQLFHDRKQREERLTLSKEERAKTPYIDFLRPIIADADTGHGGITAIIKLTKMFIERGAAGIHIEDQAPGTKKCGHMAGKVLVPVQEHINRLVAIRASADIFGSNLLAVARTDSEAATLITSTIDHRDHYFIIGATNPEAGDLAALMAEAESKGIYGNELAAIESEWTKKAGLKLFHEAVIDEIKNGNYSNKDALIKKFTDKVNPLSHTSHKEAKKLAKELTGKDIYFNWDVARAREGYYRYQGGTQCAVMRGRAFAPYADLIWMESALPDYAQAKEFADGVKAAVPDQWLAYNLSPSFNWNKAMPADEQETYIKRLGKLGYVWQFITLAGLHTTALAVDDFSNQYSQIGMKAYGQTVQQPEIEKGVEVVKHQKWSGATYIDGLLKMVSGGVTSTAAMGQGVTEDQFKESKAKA

Take `O=C(O)C(=O)c1c[nH]c2ccc(O)cc12`: the IC50 in assay [1] and in assay [2] was more than 487 µM throughout.
Turning to `COc1ccc2[nH]cc(C(=O)C(=O)O)c2c1`, the IC50 in assay [1] and in assay [2] was more than 456 µM throughout.
As to `Cc1[nH]c2ccccc2c1C(=O)C(=O)O`, the half-maximal inhibitory concentration (IC50) was more than 492 µM in assay [1] and 133 µM in assay [2]. Also, the MIC in assay [3], in assay [4], in assay [5], in assay [6], in assay [7] and in assay [8] was more than 200 µg/mL throughout.
For the compound `CCCCCC1NCCc2c1[nH]c1ccccc21` (centres undefined), the IC50 in assay [1] and in assay [2] was more than 413 µM in each case.
For the compound `CCCCCC1NCCc2c1[nH]c1ccc(OC)cc21` (centres undefined), the IC50 in assay [1] and in assay [2] was more than 367 µM in each case.
Take `Oc1ccc2[nH]c3c(c2c1)CCNC3c1ccccc1` (centres undefined): the IC50 in assay [1] was more than 378 µM; in assay [2], 106 µM. The MIC is 100 µg/mL (≈ 378 µM) in assay [3]; 100 µg/mL (≈ 378 µM) in assay [4]; 100 µg/mL (≈ 378 µM) in assay [5]; 100 µg/mL (≈ 378 µM) in assay [6]; 100 µg/mL (≈ 378 µM) in assay [7]; more than 200 µg/mL in assay [8].
Regarding `c1ccc(C2=NCCc3c2[nH]c2ccccc32)cc1`, the IC50 in assay [1] was more than 406 µM; in assay [2], 97.4 µM and 97 µM. The MIC in assay [3], in assay [4], in assay [5], in assay [6], in assay [7] and in assay [8] was more than 200 µg/mL throughout.
In the case of `O=C(Nc1ccccc1)C(=O)c1c[nH]c2ccc(O)cc12`, the IC50 in assay [1] and in assay [2] was more than 357 µM in each case.
In the case of `COc1ccc2[nH]cc(C(=O)C(=O)Nc3ccccc3)c2c1`, the IC50 in assay [1] and in assay [2] was more than 340 µM throughout.
In the case of `COc1ccc2[nH]c3c(c2c1)CCNC3c1ccccc1` (centres undefined), the IC50 was more than 359 µM in assay [1] and 115 µM in assay [2]. For the same compound, the MIC in assay [3], in assay [4], in assay [5], in assay [6], in assay [7] and in assay [8] was more than 200 µg/mL each time.
With `c1ccc2cc(C3NCCc4c3[nH]c3ccccc43)ccc2c1` (centres undefined), the results for the IC50 in assay [1] and in assay [2] were 137 µM and more than 335 µM, respectively. The MIC in assay [3] was found to be 12.5 µg/mL (≈ 41.9 µM); in assay [4] it was 6.25 µg/mL (≈ 20.9 µM); in assay [5], 12.5 µg/mL (≈ 41.9 µM); in assay [6], 6.25 µg/mL (≈ 20.9 µM); in assay [7] it was 12.5 µg/mL (≈ 41.9 µM); in assay [8], 50 µg/mL (≈ 168 µM).
In the case of `COc1ccc(C2NCCc3c2[nH]c2ccccc32)cc1` (centres undefined), the IC50 in assay [1] is 180 µM; in assay [2], more than 359 µM. The MIC in assay [3] was 12.5 µg/mL (≈ 44.9 µM); in assay [4], 6.25 µg/mL (≈ 22.5 µM); in assay [5], 6.25 µg/mL (≈ 22.5 µM); in assay [6] it was 6.25 µg/mL (≈ 22.5 µM); in assay [7], 6.25 µg/mL (≈ 22.5 µM); in assay [8], 50 µg/mL (≈ 180 µM).
For `COc1ccc2[nH]c3c(c2c1)CCN=C3c1ccccc1`, the IC50 is more than 362 µM in assay [1]; 25.3 µM and 25 µM in assay [2]. Also, the MIC in assay [3], in assay [4], in assay [5], in assay [6], in assay [7] and in assay [8] was more than 200 µg/mL throughout.
Consider `c1ccc(C2NCCc3c2[nH]c2ccccc32)cc1` (centres undefined), for which the IC50 in assay [1] and in assay [2] was more than 403 µM each time.
For `COc1cccc(C2NCCc3c2[nH]c2ccccc32)c1` (centres undefined), the IC50 was 75 µM and 75.4 µM in assay [1]; more than 359 µM in assay [2]. Further, the MIC in assay [3] was found to be 6.25 µg/mL (≈ 22.5 µM); in assay [4], 12.5 µg/mL (≈ 44.9 µM); in assay [5], 12.5 µg/mL (≈ 44.9 µM); in assay [6], 12.5 µg/mL (≈ 44.9 µM); in assay [7], 12.5 µg/mL (≈ 44.9 µM); in assay [8], 50 µg/mL (≈ 180 µM).
Consider `O=C(O)C1NCCc2c1[nH]c1ccc(O)cc21` (centres undefined), for which the IC50 in assay [1] and in assay [2] was more than 431 µM throughout.
For the compound `O=C(O)C1NCCc2c1[nH]c1ccccc21` (centres undefined), the IC50 in assay [1] and in assay [2] was more than 462 µM in each case.
Take `O=C(Nc1ccccc1)C(=O)c1c[nH]c2ccccc12`: the IC50 in assay [1] was more than 378 µM; in assay [2] it was 174 µM. For the same compound, the MIC in assay [3], in assay [4], in assay [5], in assay [6], in assay [7] and in assay [8] was more than 200 µg/mL each time.
Regarding `COc1ccc2[nH]c3c(c2c1)CCNC3C(=O)O` (centres undefined), the IC50 in assay [1] and in assay [2] was more than 406 µM each time.
Turning to `O=C1NCCc2c1[nH]c1ccc(O)cc21`, the IC50 in assay [1] and in assay [2] was more than 495 µM throughout.
With `COC(=O)c1c[nH]c2ccc(O)cc12`, the IC50 in assay [1] and in assay [2] was more than 523 µM in each case.
For the compound `O=C(O)C1=NCCc2c1[nH]c1ccc(O)cc21`, the IC50 in assay [2] was 291 µM and 290 µM.
As for `O=Cc1c[nH]c2ccc(O)cc12`, in assay [2], the IC50 is more than 621 µM.
As to `Cc1[nH]c2ccccc2c1C(=O)C(=O)Nc1ccccc1`, the IC50 in assay [1] is more than 359 µM; in assay [2], 61.1 µM and 61 µM. Besides, the MIC in assay [3], in assay [4], in assay [5], in assay [6], in assay [7] and in assay [8] was more than 200 µg/mL in each case.
In the case of `O=C(O)C(=O)c1c[nH]c2ccccc12`, the IC50 was more than 529 µM in assay [1]; 68.7 µM and 69 µM in assay [2]. Further, the MIC in assay [3], in assay [4], in assay [5], in assay [6], in assay [7] and in assay [8] was more than 200 µg/mL throughout.
Regarding `CC1(C)S[C@@H]2[C@H](NC(=O)[C@H](N)c3ccccc3)C(=O)N2[C@H]1C(=O)O` [AMPICILLIN], the MIC in assay [3] was determined as 1.56 µg/mL (≈ 4.46 µM); in assay [4], 0.78 µg/mL (≈ 2.23 µM); in assay [5], 1.56 µg/mL (≈ 4.46 µM); in assay [6], 0.78 µg/mL (≈ 2.23 µM); in assay [7] it was 0.78 µg/mL (≈ 2.23 µM); in assay [8], 50 µg/mL (≈ 143 µM).
In the case of `O=C(CO)c1c[nH]c2ccc(O)cc12` [HYRTIOSIN A], in assay [2], the IC50 was more than 523 µM.
`O=C(C(=O)c1c[nH]c2ccc(O)cc12)c1c[nH]c2ccc(O)cc12` [HYRTIOSIN B]: the concentration for half-maximal inhibition (IC50) in assay [1] was 90.5 µM; in assay [2], more than 312 µM.
In assay [2], `NCCc1c[nH]c2ccc(O)cc12` [SEROTONIN] came in with an IC50 of more than 567 µM.
